Values after ≈ are worked out from the molar mass of the structure shown.
Columns and labels:
[1] = tested on: Mycolicibacterium smegmatis; test: Anti-tubercular activity against Mycobacterium smegmatis MC2 155 ATCC 700084 after 3 days by microdilution method; format: functional; conditions: MC2 155 ATCC 700084, 72 h
Summary of the method: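 M. smegmatis mc2155 grown in MB7H9 + 10% OADC at 37 °C with shaking to OD600 0.8. Inoculum set to 0.5 McFarland, diluted 1:100, and mixed 1:1 with two-fold serial dilutions in MB7H9. Plates incubated 3 days at 37 °C with growth and sterility controls. MIC taken as the lowest concentration with no visible growth.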

[2] = Cytotoxicity against human MDM assessed as cell viability after 3 days by Alamar blue dye-based fluorocytometric analysis relative to control; conditions: 72 h
[3] = tested on: Mycobacterium tuberculosis; test: Antibacterial activity against Mycobacterium tuberculosis H37Rv ATCC 27294T assessed as isoniazid MIC at 0.25 ug/ml after 7 days by microdilution checkerboard assay; format: functional; conditions: 168 h
Summary of the method: (§1)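 Two-dimensional checkerboard in H37Rv at 10^5 CFU/ml in MB7H9/OADC. Partner drug (amikacin, EtBr, isoniazid, ofloxacin or rifampin) two-fold serially diluted across columns 3-11. Test compound two-fold serially diluted down rows 2-6. Plates incubated 7 days at 37 °C, then MTT added overnight. […] Run in triplicate.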

[4] = tested on: Mycobacterium tuberculosis; test: Antibacterial activity against Mycobacterium tuberculosis H37Rv ATCC 27294T assessed as isoniazid MIC at 0.12 ug/ml after 7 days by microdilution checkerboard assay; format: functional; conditions: 168 h; summary of the method: as §1
[5] = tested on: Mycobacterium tuberculosis; test: Antibacterial activity against Mycobacterium tuberculosis H37Rv ATCC 27294T assessed as ethidium bromide MIC at 0.12 ug/ml after 7 days by microdilution checkerboard assay; format: functional; conditions: 168 h; summary of the method: as §1
[6] = tested on: Mycobacterium tuberculosis; test: Antibacterial activity against Mycobacterium tuberculosis H37Rv ATCC 27294T assessed as ethidium bromide MIC at 0.25 ug/ml after 7 days by microdilution checkerboard assay; format: functional; conditions: 168 h; summary of the method: as §1
[7] = tested on: Mycobacterium tuberculosis; test: Antibacterial activity against Mycobacterium tuberculosis H37Rv ATCC 27294T assessed as ethidium bromide MIC at 0.5 ug/ml after 7 days by microdilution checkerboard assay; format: functional; conditions: 168 h; summary of the method: as §1
[8] = tested on: Mycobacterium tuberculosis; test: Antibacterial activity against Mycobacterium tuberculosis H37Rv ATCC 27294T assessed as ethidium bromide MIC at 1 ug/ml after 7 days by microdilution checkerboard assay; format: functional; conditions: 168 h; summary of the method: as §1
[9] = tested on: Mycobacterium tuberculosis; test: Antibacterial activity against Mycobacterium tuberculosis H37Rv ATCC 27294T assessed as ethidium bromide MIC at 2 ug/ml after 7 days by microdilution checkerboard assay; format: functional; conditions: 168 h; summary of the method: as §1
[10] = tested on: Mycobacterium tuberculosis; test: Antibacterial activity against Mycobacterium tuberculosis H37Rv ATCC 27294T assessed as ethidium bromide MIC at 4 ug/ml after 7 days by microdilution checkerboard assay; format: functional; conditions: 168 h; summary of the method: as §1
[11] = tested on: Mycobacterium tuberculosis; test: Antibacterial activity against Mycobacterium tuberculosis H37Rv ATCC 27294T assessed as ethidium bromide MIC at 8 ug/ml after 7 days by microdilution checkerboard assay; format: functional; conditions: 168 h; summary of the method: as §1
[12] = tested on: Mycobacterium tuberculosis; test: Antibacterial activity against Mycobacterium tuberculosis H37Rv ATCC 27294T assessed as ofloxacin MIC at 0.12 ug/ml after 7 days by microdilution checkerboard assay; format: functional; conditions: 168 h; summary of the method: as §1
[13] = tested on: Mycobacterium tuberculosis; test: Antibacterial activity against Mycobacterium tuberculosis H37Rv ATCC 27294T assessed as ofloxacin MIC at 0.25 ug/ml after 7 days by microdilution checkerboard assay; format: functional; conditions: 168 h; summary of the method: as §1
[14] = tested on: Mycobacterium tuberculosis; test: Antibacterial activity against Mycobacterium tuberculosis H37Rv ATCC 27294T assessed as ofloxacin MIC at 0.5 ug/ml after 7 days by microdilution checkerboard assay; format: functional; conditions: 168 h; summary of the method: as §1
[15] = tested on: Mycobacterium tuberculosis; test: Antibacterial activity against Mycobacterium tuberculosis H37Rv ATCC 27294T assessed as ofloxacin MIC at 1 ug/ml after 7 days by microdilution checkerboard assay; format: functional; conditions: 168 h; summary of the method: as §1
[16] = tested on: Mycobacterium tuberculosis; test: Antibacterial activity against Mycobacterium tuberculosis H37Rv ATCC 27294T assessed as ofloxacin MIC at 2 ug/ml after 7 days by microdilution checkerboard assay; format: functional; conditions: 168 h; summary of the method: as §1
[17] = tested on: Mycobacterium tuberculosis; test: Antibacterial activity against Mycobacterium tuberculosis H37Rv ATCC 27294T assessed as ofloxacin MIC at 4 ug/ml after 7 days by microdilution checkerboard assay; format: functional; conditions: 168 h; summary of the method: as §1
[18] = tested on: Mycobacterium tuberculosis; test: Antibacterial activity against Mycobacterium tuberculosis H37Rv ATCC 27294T assessed as ofloxacin MIC at 8 ug/ml after 7 days by microdilution checkerboard assay; format: functional; conditions: 168 h; summary of the method: as §1
[19] = tested on: Mycobacterium tuberculosis; test: Antibacterial activity against Mycobacterium tuberculosis H37Rv ATCC 27294T assessed as amikacin MIC at 0.12 ug/ml after 7 days by microdilution checkerboard assay; format: functional; conditions: 168 h; summary of the method: as §1
[20] = tested on: Mycobacterium tuberculosis; test: Antibacterial activity against Mycobacterium tuberculosis H37Rv ATCC 27294T assessed as amikacin MIC at 0.25 ug/ml after 7 days by microdilution checkerboard assay; format: functional; conditions: 168 h; summary of the method: as §1
[21] = tested on: Mycobacterium tuberculosis; test: Antibacterial activity against Mycobacterium tuberculosis H37Rv ATCC 27294T assessed as amikacin MIC at 0.5 ug/ml after 7 days by microdilution checkerboard assay; format: functional; conditions: 168 h; summary of the method: as §1
[22] = tested on: Mycobacterium tuberculosis; test: Antibacterial activity against Mycobacterium tuberculosis H37Rv ATCC 27294T assessed as amikacin MIC at 1 ug/ml after 7 days by microdilution checkerboard assay; format: functional; conditions: 168 h; summary of the method: as §1
[23] = tested on: Mycobacterium tuberculosis; test: Antibacterial activity against Mycobacterium tuberculosis H37Rv ATCC 27294T assessed as amikacin MIC at 2 ug/ml after 7 days by microdilution checkerboard assay; format: functional; conditions: 168 h; summary of the method: as §1
[24] = tested on: Mycobacterium tuberculosis; test: Antibacterial activity against Mycobacterium tuberculosis H37Rv ATCC 27294T assessed as amikacin MIC at 4 ug/ml after 7 days by microdilution checkerboard assay; format: functional; conditions: 168 h; summary of the method: as §1
[25] = tested on: Mycobacterium tuberculosis; test: Anti-tubercular activity against Mycobacterium tuberculosis H37Rv ATCC 27294T after 7 days by mircodilution method; format: functional; conditions: 168 h
Summary of the method: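 H37Rv grown static in MB7H9 + 10% OADC at 37 °C to OD600 0.8, then diluted to about 10^5 cells/ml. Mixed 1:1 with two-fold serial dilutions in MB7H9/OADC and incubated 7 days at 37 °C. MTT added to final 2.5% and plates incubated overnight. MIC is the lowest concentration with no colour change. Run in triplicate.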

[26] = tested on: Mycobacterium tuberculosis; test: Antibacterial activity against Mycobacterium tuberculosis H37Rv ATCC 27294T assessed as isoniazid MIC at 8 ug/ml after 7 days by microdilution checkerboard assay; format: functional; conditions: 168 h; summary of the method: as §1
[27] = tested on: Mycobacterium tuberculosis; test: Antibacterial activity against Mycobacterium tuberculosis H37Rv ATCC 27294T assessed as isoniazid MIC at 4 ug/ml after 7 days by microdilution checkerboard; format: functional; conditions: 168 h; summary of the method: as §1
[28] = tested on: Mycobacterium tuberculosis; test: Antibacterial activity against Mycobacterium tuberculosis H37Rv ATCC 27294T assessed as isoniazid MIC at 2 ug/ml after 7 days by microdilution checkerboard assay; format: functional; conditions: 168 h; summary of the method: as §1
[29] = tested on: Mycobacterium tuberculosis; test: Antibacterial activity against Mycobacterium tuberculosis H37Rv ATCC 27294T assessed as isoniazid MIC at 1 ug/ml after 7 days by microdilution checkerboard assay; format: functional; conditions: 168 h; summary of the method: as §1
[30] = tested on: Mycobacterium tuberculosis; test: Antibacterial activity against Mycobacterium tuberculosis H37Rv ATCC 27294T assessed as isoniazid MIC at 0.5 ug/ml after 7 days by microdilution checkerboard assay; format: functional; conditions: 168 h; summary of the method: as §1
[31] = tested on: Mycobacterium tuberculosis; test: Antibacterial activity against Mycobacterium tuberculosis H37Rv ATCC 27294T assessed as amikacin MIC at 8 ug/ml after 7 days by microdilution checkerboard assay; format: functional; conditions: 168 h; summary of the method: as §1
[32] = tested on: Mycobacterium tuberculosis; test: Antibacterial activity against Mycobacterium tuberculosis H37Rv ATCC 27294T assessed as rifampin MIC at 0.12 ug/ml after 7 days by microdilution checkerboard assay; format: functional; conditions: 168 h; summary of the method: as §1
[33] = tested on: Mycobacterium tuberculosis; test: Antibacterial activity against Mycobacterium tuberculosis H37Rv ATCC 27294T assessed as rifampin MIC at 0.25 ug/ml after 7 days by microdilution checkerboard assay; format: functional; conditions: 168 h; summary of the method: as §1
[34] = tested on: Mycobacterium tuberculosis; test: Antibacterial activity against Mycobacterium tuberculosis H37Rv ATCC 27294T assessed as rifampin MIC at 0.5 ug/ml after 7 days by microdilution checkerboard assay; format: functional; conditions: 168 h
Summary of the method: (§2)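 M. tuberculosis H37Rv grown in MB7H9 + 10% OADC at 37 °C to OD600 0.8; plates inoculated at 10^5 CFU/ml. Rifampicin two-fold serially diluted across columns, test compound two-fold diluted down rows (two-dimensional checkerboard). Sealed, 37 °C for seven days, then MTT added and incubated overnight. MIC read as no colour change. Triplicate.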

[35] = tested on: Mycobacterium tuberculosis; test: Antibacterial activity against Mycobacterium tuberculosis H37Rv ATCC 27294T assessed as rifampin MIC at 1 ug/ml after 7 days by microdilution checkerboard assay; format: functional; conditions: 168 h; summary of the method: as §2
[36] = tested on: Mycobacterium tuberculosis; test: Antibacterial activity against Mycobacterium tuberculosis H37Rv ATCC 27294T assessed as rifampin MIC at 2 ug/ml after 7 days by microdilution checkerboard assay; format: functional; conditions: 168 h; summary of the method: as §2
[37] = tested on: Mycobacterium tuberculosis; test: Antibacterial activity against Mycobacterium tuberculosis H37Rv ATCC 27294T assessed as rifampin MIC at 4 ug/ml after 7 days by microdilution checkerboard assay; format: functional; conditions: 168 h; summary of the method: as §2
[38] = tested on: Mycobacterium tuberculosis; test: Antibacterial activity against Mycobacterium tuberculosis H37Rv ATCC 27294T assessed as rifampin MIC at 8 ug/ml after 7 days by microdilution checkerboard assay; format: functional; conditions: 168 h; summary of the method: as §2

With `CSc1ccc2c(c1)N(CCC1CCCCN1C)c1ccccc1S2` (stereo not drawn) [THIORIDAZINE] the MIC [1] was 31 µg/mL (≈ 83.7 µM), the IC50 [2] was 5.5 µg/mL (≈ 14.8 µM) and the MIC [3] was 0.1 µg/mL. For the same molecule, the MIC [4] was 0.1 µg/mL, the MIC [5] was 12.5 µg/mL and the MIC [6] was 12.5 µg/mL. The MIC [7] was 6.25 µg/mL, the MIC [8] was 6.25 µg/mL and the MIC [9] was 3.12 µg/mL. The MIC [10] was 1.56 µg/mL, the MIC [11] was 0.195 µg/mL and the MIC [12] was 2 µg/mL. The MIC [13] was 2 µg/mL, the MIC [14] was 1 µg/mL and the MIC [15] was 1 µg/mL. The MIC [16] was 1 µg/mL, the MIC [17] was 1 µg/mL and the MIC [18] was 0.0312 µg/mL. The MIC [19] was 1 µg/mL, the MIC [20] was 1 µg/mL and the MIC [21] was 1 µg/mL. The MIC [22] was 1 µg/mL, the MIC [23] was 1 µg/mL and the MIC [24] was 0.25 µg/mL. The MIC [25] was 16 µg/mL (≈ 43.2 µM), the MIC [26] was 0.00156 µg/mL and the MIC [27] was 0.0125 µg/mL. For the same molecule, the MIC [28] was 0.1 µg/mL, the MIC [29] was 0.1 µg/mL and the MIC [30] was 0.1 µg/mL. It also gave an MIC [31] of 0.0312 µg/mL, an MIC [32] of 1 µg/mL and an MIC [33] of 0.5 µg/mL. The MIC [34] was 0.5 µg/mL, the MIC [35] was 0.5 µg/mL and the MIC [36] was 0.5 µg/mL. It also gave an MIC [37] of 0.5 µg/mL and an MIC [38] of 0.0156 µg/mL.
